Test results from ChEMBL document CHEMBL3763156, “Imidazole-based pinanamine derivatives: Discovery of dual inhibitors of the wild-type and drug-resistant mutant of the influenza A virus” (Eur J Med Chem, 2016).

Legend:
[1] = tested on: Influenza A virus; assay: Antiviral activity against amantadine-sensitive Influenza A virus A/HK/68 (H3N2) expressing wild type M2 ion channel infected in MDCK cells assessed as protection against virus induced cytopathic effect after 48 hrs by microscopic analysis; format: functional, organism-based, Influenza A virus (A/Hong Kong/1/1968(H3N2))
How it was run: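 MDCK cells were grown 24 h to a confluent monolayer and rinsed twice. They were infected with 100 TCID50 virus for 2 h at 37 °C in 5% CO2, and the inoculum was removed. Serial two-fold compound dilutions in DMEM with 1.5 µg/mL trypsin were added for 48 h at 34 °C in 5% CO2. CPE percentage was scored microscopically. IC50 came from non-linear regression, as the mean of 2–3 determinations.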

[2] = tested on: Influenza A virus; assay: Antiviral activity against amantadine-sensitive Influenza A virus A/HK/68 (H3N2) expressing wild type M2 ion channel infected in MDCK cells assessed as cell viability after 48 hrs by MTT assay; format: functional, organism-based, Influenza A virus (A/Hong Kong/1/1968(H3N2))
How it was run: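 Infected MDCK cells were given compound for 48 h, and the CPE-based result was confirmed by MTT viability. MTT was added from a 5 mg/mL stock for 4 h at 37 °C, stopped with DMSO, and read as absorbance at 490 nm. The 50% effective concentration was calculated by the Reed–Muench method, as the mean of 2–3 determinations.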

[3] = Cytotoxicity against MDCK cells assessed as cell viability after 48 hrs by MTT assay; format: cell-based, Canis lupus familiaris; details: dog
How it was run: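 Uninfected MDCK cells were exposed to various compound concentrations for 48 h. MTT was added from a 5 mg/mL stock for 4 h at 37 °C, stopped with DMSO, and read at 490 nm. CC50 was calculated by the Reed–Muench method, as the mean of 2–3 determinations.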

[4] = target: Matrix protein 2 (Influenza A virus (A/Udorn/307/1972(H3N2))) (UniProt P0DOF8); assay: Inhibition of Influenza A virus wild type M2 ion channel expressed in 293Trex cells at 100 uM after 2 mins by patch clamp assay; format: cell-based
[5] = target: Matrix protein 2 (Influenza A virus (A/Udorn/307/1972(H3N2))) (UniProt P0DOF8); assay: Inhibition of Influenza A virus wild type M2 ion channel expressed in Xenopus oocytes at 100 uM after 2 mins by two-electrode voltage clamp assay; format: cell-based
How it was run: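 A/M2 channel (S31N for line 7, wild type for line 9) was expressed in Xenopus oocytes and recorded by two-electrode voltage clamp. Compound was applied at 100 µM, and the percentage inhibition of channel current was taken after 2 min. Values are mean ± SD.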

[6] = Influenza A virus, MDCK, 48 h, read-out: IC50

Row | Compound | IC50 [1, 6] [µM] | IC50 [2] [µM] | CC50 at 48 h [3] [µM] | IC50 ([1]; mdck) | inhibition [4] [%] | inhibition [5] [%]
1 | CCCc1nc(-c2ccccc2)[nH]c1CN[C@@H]1C[C@@H]2C[C@H]([C@H]1C)C2(C)C | 13.5 | 15.2 | 143 |  |  | 
2 | C[C@@H]1[C@H]2C[C@@H](C[C@H]1NCc1cnc(C3CCCCC3)[nH]1)C2(C)C |  |  | 33.5 | Not Active |  | 
3 | Cc1nc[nH]c1CN[C@@H]1C[C@@H]2C[C@H]([C@H]1C)C2(C)C | 3.2 |  | 252 |  | 95.8 | 
4 | C[C@@H]1[C@H]2C[C@@H](C[C@H]1NCc1cnc(-c3ccccc3)[nH]1)C2(C)C | 7.6 | 10.7 | 79.9 |  |  | 
5 | Cc1nc(C2CC2)[nH]c1CN[C@@H]1C[C@@H]2C[C@H]([C@H]1C)C2(C)C | 15.3 | 21.2 | 74.9 |  |  | 
6 | CCCCc1ncc(CN[C@@H]2C[C@@H]3C[C@H]([C@H]2C)C3(C)C)[nH]1 |  |  | 70.4 | Not Active |  | 
7 | C[C@@H]1[C@H]2C[C@@H](C[C@H]1NCc1cnc(C(C)(C)C)[nH]1)C2(C)C | 8.8 | 12.4 | 107 |  |  | 
8 | Cc1ncc(CN[C@@H]2C[C@@H]3C[C@H]([C@H]2C)C3(C)C)[nH]1 |  |  | 202 | Not Active |  | 
9 | C[C@@H]1[C@H]2C[C@@H](C[C@H]1NCc1cncn1C)C2(C)C | 12 |  |  |  |  | 
10 | CCCc1nc(C2CC2)[nH]c1CN[C@@H]1C[C@@H]2C[C@H]([C@H]1C)C2(C)C | 6.9 | 10.8 | 112 |  |  | 
11 | C[C@@H]1[C@H]2C[C@@H](C[C@H]1NCc1cnc(C3CCCC3)[nH]1)C2(C)C |  |  | 37.2 | Not Active |  | 
12 | CCCc1nc[nH]c1CN[C@@H]1C[C@@H]2C[C@H]([C@H]1C)C2(C)C | 2.5 | 3.3 | 200 |  |  | 97.9
13 | CC(C)c1ncc(CN[C@@H]2C[C@@H]3C[C@H]([C@H]2C)C3(C)C)[nH]1 |  |  | 114 | Not Active |  | 
14 | C[C@@H]1[C@H]2C[C@@H](C[C@H]1NCc1[nH]cnc1-c1ccccc1)C2(C)C |  |  | 39.7 | Not Active |  | 
15 | C[C@@H]1[C@H]2C[C@@H](C[C@H]1NCc1cnc(C3CC3)[nH]1)C2(C)C |  |  | 94.5 | Not Active |  | 
16 | CCc1nc[nH]c1CN[C@@H]1C[C@@H]2C[C@H]([C@H]1C)C2(C)C | 5.8 | 6.7 | 180 |  |  | 
17 | CCc1nc(C)c(CN[C@@H]2C[C@@H]3C[C@H]([C@H]2C)C3(C)C)[nH]1 | 4.1 | 4.5 | 136 |  |  | 91.7
18 | C[C@@H]1[C@H]2C[C@@H](C[C@H]1NCc1cnc(-c3cccs3)[nH]1)C2(C)C |  |  | 75.6 | Not Active |  | 
19 | Cc1nc(C(C)C)[nH]c1CN[C@@H]1C[C@@H]2C[C@H]([C@H]1C)C2(C)C |  |  | 73.1 | Not Active |  | 
20 | C[C@@H]1[C@H]2C[C@@H](C[C@H]1NCc1[nH]cnc1C1CC1)C2(C)C | 3.4 | 3.8 | 162 |  |  | 
21 | CCc1ncc(CN[C@@H]2C[C@@H]3C[C@H]([C@H]2C)C3(C)C)[nH]1 |  |  | 137 | Not Active |  | 
22 | CC(C)Cc1ncc(CN[C@@H]2C[C@@H]3C[C@H]([C@H]2C)C3(C)C)[nH]1 | 8.7 | 15.2 | 74.8 |  |  | 
23 | C[C@@H]1[C@H]2C[C@@H](C[C@H]1NCc1[nH]cnc1C(C)(C)C)C2(C)C | 8.3 | 12.9 | 72.3 |  |  | 
24 | CCCc1nc(C(C)C)[nH]c1CN[C@@H]1C[C@@H]2C[C@H]([C@H]1C)C2(C)C | 10.2 | 13.5 | 156 |  |  | 
